# Experimental data published in publication PMC10749586 (Nature, 2023).
# Where two headings read alike, the source gives them in different places.
# Assays:
# KARPAS422 cells [1] = assay: Cell viability; type: cell-based, human; conditions: for fold less-effective cell killing than TCIP1: JQ1 and BI3812 added separately or together, 72 h
# DLBCL cell lines = assay: Cell viability; type: cell-based, human; conditions: titrated against constant TCIP1 that kills 50–95% of cells within 72 h
# [2] = tested on: MYC, p21, FOXO3, BCL6, BRD4 protein levels; conditions: BET/BRD4 inhibitor; cited from earlier work
# SUDHL5 cells = assay: Cell viability in SUDHL5 cells with or without serum starvation; type: cell-based, human
# Procedure, shortened: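 SUDHL5 cells were arrested in G0/G1 by serum starvation, or left unstarved, before test compound addition. Viability was read with PrestoBlue resazurin reagent (1.5 h, fluorescence 560/590 nm). Signal was background-subtracted and normalized to DMSO-treated cells. n = 3 biological replicates, mean ± s.d.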
# BCL6 reporter = BCL6 reporter assay in KARPAS422 cells; type: cell-based, human; conditions: read-out: EC50 of BCL6 reporter activation, 8 h
# Procedure, shortened: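 KARPAS422 cells were lentivirally transduced with the BCL6 reporter construct and selected. They were then treated with test compound for 8 h, washed in 2.5% FBS/PBS, stained with 7-AAD (1:250 v/v) for live/dead and analysed by flow cytometry. A GFP-positive gate was set from non-transduced cells. The FITC histogram area past threshold, over live cells, was normalized to DMSO.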
# BRD4(BD1) = BRD4(BD1) (Homo sapiens, UniProt O60885); assay: ITC binary titration, TCIP1 and BRD4; type: binding; conditions: read-out: Kd of BRD4-TCIP1 (binary)
# [3] = biological target: BRD4(BD1)-TCIP1-BCL6(BTB) ternary complex (Homo sapiens, UniProt O60885+P41182, C67R/C84N/C8Q); assay: Biolayer interferometry of ternary complex; type: binding
# Procedure, shortened: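 Biolayer interferometry used biotinylated BCL6(BTB)-AviTag (100 nM) loaded on streptavidin tips. Wells held tag-cleaved BRD4(BD1) (50 µM, excess) with test compound titrated from 5.5 nM to 12 µM, at 25 °C. Steps were 300 s association, 300 s dissociation and 30 s baseline. Off-rate came from dissociation curves at 7–8 doses, n = 3 independent replicates, mean ± s.d.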
# [4] = tested on: primary human tonsillar lymphocytes; assay: Cell viability of primary human tonsillar lymphocytes; type: cell-based; conditions: read-out: EC50 of cell viability, 72 h
# [5] = Mouse tolerability and pharmacokinetic study; type: in vivo; conditions: 10 mg kg^−1 i.p. once daily for 5 days, C57BL/6 mice
# [6] = tested on: BRD4 / Pol II / H3K27ac chromatin occupancy; assay: ChIP-seq; type: cell-based, human
# Procedure, shortened: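 KARPAS422 cells (30 million) received test compound or DMSO, then were crosslinked with 1% formaldehyde for 12 min and quenched with 0.125 M glycine. Nuclei were prepared and immunoprecipitated overnight at 4 °C. Chromatin input was 50 µg for Pol II Ser2/Ser5 phos and 25 µg for H3K27ac, with Drosophila spike-in. Differential peaks: Wald test, Benjamini–Hochberg, padj ≤ 0.05, |log2| ≥ 0.5.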
# [7] = tested on: KARPAS422 cells gene expression; assay: RNA sequencing in KARPAS422 cells; type: cell-based, human
# [8] = tested on: MYC, p21, FOXO3, BCL6, BRD4 protein levels; assay: Western blots of target proteins in DLBCL cells; type: cell-based, human
# Procedure, shortened: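 Cells plated at 1 M ml−1 were treated with test compound (e.g., 20 h in KARPAS422). Two million cells were lysed on ice in RIPA (pH 8, 1% SDS, 1 mM DTT) with benzonase for 20 min. Lysates were cleared at 14,000g for 10 min at 4 °C and quantified by Bradford. Immunoblots probed BCL6, BRD4, BCL2, p53, MYC, FOXO3 and p21, with GAPDH as loading control.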
# KARPAS422 cells [9] = assay: Annexin V apoptosis assay; type: cell-based, human
# Procedure, shortened: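 KARPAS422 cells (500,000, plated at 1 M ml−1) were exposed to test compound for the stated times and doses, then harvested on ice and washed twice. They were stained with 7-AAD plus FITC-annexin V for 15 min at room temperature and read immediately by flow cytometry. Gates came from single-stain and no-stain controls. Kinetics used 2–6 biological replicates, mean ± s.d.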
# KARPAS422 cells [10] = assay: Cell cycle and TUNEL analysis; type: cell-based, human; conditions: cell-cycle analysis with TUNEL; 100 nM, 24 h
# OCILY19 cells = assay: Cell viability of OCILY19 cells; type: cell-based, human; conditions: OCILY19, no detectable BCL6
# [11] = 2 h, 10 nM, out of 51,678 consensus peaks
smiles,measurement,setting,value
Cc1sc2c(c1C)C(c1ccc(Cl)cc1)=N[C@@H](CC(=O)OC(C)(C)C)c1nnc(C)n1-2 [JQ1],fold less-effective cell killing than TCIP1,KARPAS422 cells [1],"100–1,000 fold"
same,rescue of TCIP1-induced cell death by competitive titration,DLBCL cell lines,prevented death by TCIP1
same,drug level at which MYC expression is reduced,[2],500 nM
CNC(=O)COc1cc2cc(Nc3nc(N4CCC(C(=O)N(C)C)CC4)ncc3Cl)cc(OC)c2n(C)c1=O [BI3812],fold less-effective cell killing than TCIP1,KARPAS422 cells [1],"100–1,000 fold"
same,rescue of TCIP1-induced cell death by competitive titration,DLBCL cell lines,prevented death by TCIP1
CNC(=O)COc1cc2cc(Nc3nc(N4CCC(C(=O)NCCCCCCCNC(=O)C[C@@H]5N=C(c6ccc(Cl)cc6)c6c(sc(C)c6C)-n6c(C)nnc65)CC4)ncc3Cl)cc(OC)c2n(C)c1=O [TCIP1],EC50,"KARPAS422 cells [1]; read-out: EC50 of cell viability, KARPAS422, 72 h after addition of drug",1.3 nM
same,EC50,"SUDHL5 cells; read-out: EC50 of cell viability after G0/G1 arrest, SUDHL5, serum starvation",0.25 nM
same,EC50,"SUDHL5 cells; read-out: EC50 of cell viability without arrest, SUDHL5, no serum starvation",3.2 nM
same,EC50,BCL6 reporter,5 nM
same,Kd,BRD4(BD1),5080 nM
same,off-rate of ternary complex,[3],26 ms^−1
same,EC50,[4],~210 nM
same,body weight change,[5],no significant changes in mouse body weight
same,histology (haematoxylin and eosin) of lung and spleen,[5],did not reveal noticeable abnormalities
same,H3K27ac peaks decreased,[6]; [11],70 peaks
same,H3K27ac peaks increased,[6]; [11],126 peaks
same,increase of BRD4 binding over genomic BCL6-binding sites,[6]; ChIP-seq,50%
same,BRD4 levels increase at promoters of upregulated genes,"[6]; ChIP-seq, 1 h of TCIP1 addition",approximately 150%
same,number of genes induced at early timepoints,"[7]; 10 nM, 1, 2 and 4 h, KARPAS422",approximately 140 genes
same,number of genes with increased expression,"[7]; 10 nM, 20 h, KARPAS422","1,654 genes"
same,number of genes with reduced expression,"[7]; 10 nM, 20 h, KARPAS422","1,347 genes"
same,time to upregulation of the long isoform of BCL6 mRNA,"[7]; RT-qPCR, 10 nM",1 to 2 h
same,time to FOXO3 activation,[8]; 10 nM,≤ 2 h
same,effect on BRD4 protein levels,"[8]; 20 h, KARPAS422",did not change substantially
same,time to reduction of MYC protein levels,[8]; after addition of drug,≤ 2 h
same,concentration from which MYC levels are reduced,"[8]; western blot, DLBCL cells",less than 1 nM
same,concentration that activates FOXO3,"[8]; western blot, DLBCL cells",0.5 nM
same,concentration inducing the BCL6L isoform,"[8]; western blot, Fig. 4k",≤ 1 nM
same,time to detectable apoptosis,KARPAS422 cells [9],4 to 8 h
same,cell-cycle effect,KARPAS422 cells [10],induced both a G1/S and G2/M block in the cell cycle
same,response in cell viability,OCILY19 cells,little or no response compared with controls
